Source: ChEMBL document CHEMBL1139875, “Discovery of 4-aminobutyric acid derivatives possessing anticonvulsant and antinociceptive activities: a hybrid pharmacophore approach” (2007)
Calls of active or inactive are those of the source. No cut-off for these calls is given here.

The molecules below were run on Mus musculus (assay: Anticonvulsant activity in Swiss Albino mouse at 300 mg/kg, ip after 0.5 hr by scPTZ test). Settings: not given.
Format: functional, organism-based
Parameters: dose 300 mg/kg
Method in brief: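 Mice (Swiss, 20-25 g) given i.p. doses of 30, 100 and 300 mg/kg under ADD program protocols, three per group, examined at 0.5 and 4 h in MES, scPTZ, scSTY or scPIC seizure tests. Value is the minimum dose protecting half or more of the mice.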

Row | Compound | Activity
1 | O=C(O)CCCNC(=O)N/N=C1\C(=O)Nc2ccccc21 | Active

Each molecule was assayed on Mus musculus (assay: Analgesic activity in Swiss Albino mouse assessed as inhibition of acetic acid-induced writhing responses at 100 mg/kg, ip). Settings: route intraperitoneal.
Format: functional
Method in brief: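 Mice in groups of six dosed i.p. at 100 mg/kg, controls receiving 30% v/v PEG 400 in water. Writhing induced by i.p. 0.1 mL of 3% v/v acetic acid 1 h after drug. Writhes (abdominal stretch with at least one hind limb extended) counted over 30 min; % inhibition calculated. Mean ± SEM, Student's t test.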

Row | Compound | inhibition in vivo at 100 mg/kg [%]
2 | O=C(O)CCCNC(=O)N/N=C1\C(=O)Nc2ccccc21 | 74

Each molecule was assayed on Rattus norvegicus (assay: Effect on spontaneous pain in Sprague-Dawley rat CCI model assessed as duration of paw withdrawal at 100 mg/kg, ip after 0.5 hr). Settings: route intraperitoneal.
Format: functional
Method in brief: (§1)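 CCI rats (n = 4) dosed 100 mg/kg i.p. (vehicle 30% v/v PEG 400 in water). After 10 min acclimatization in a cage 5 cm above ground, cumulative time the ipsilateral paw was held off the floor over 5 min recorded, excluding locomotion lifts. Mean ± SEM; ANOVA/Bonferroni versus predrug.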

Row | Compound | Activity [s]
3 | O=C(O)CCCNC(=O)N/N=C1\C(=O)Nc2ccccc21 | 38.6

The molecules below were run on Rattus norvegicus (assay: Effect on spontaneous pain in Sprague-Dawley rat CCI model assessed as duration of paw withdrawal at 100 mg/kg, ip after 1 hr). Settings: route intraperitoneal.
Format: functional
Method in brief: as §1

Row | Compound | Activity [s]
4 | O=C(O)CCCNC(=O)N/N=C1\C(=O)Nc2ccccc21 | 34.9

The molecules below were run on Rattus norvegicus (assay: Effect on spontaneous pain in Sprague-Dawley rat CCI model assessed as duration of paw withdrawal at 100 mg/kg, ip after 1.5 hrs). Settings: route intraperitoneal.
Format: functional
Method in brief: (§2)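 Unilateral CCI of sciatic nerve (Bennett and Xie) in Sprague-Dawley rats under i.p. pentobarbital sodium (65 mg/kg). Spontaneous pain is scored over 5 min after 10 min acclimatization, as cumulative time the ipsilateral paw is held off the floor. Paw lifts from locomotion or repositioning are excluded. Drug is given at 100 mg/kg i.p. with 30% v/v PEG 400 vehicle. Mean ± SEM, n = 4, compared with predrug by ANOVA/Bonferroni.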

Row | Compound | Activity [s]
5 | O=C(O)CCCNC(=O)N/N=C1\C(=O)Nc2ccccc21 | 21.6

These molecules were tested on Rattus norvegicus (assay: Effect on spontaneous pain in Sprague-Dawley rat CCI model assessed as duration of paw withdrawal at 100 mg/kg, ip after 2 hrs). Settings: route intraperitoneal.
Format: functional
Method in brief: as §2

Row | Compound | Activity [s]
6 | O=C(O)CCCNC(=O)N/N=C1\C(=O)Nc2ccccc21 | 20.6

These molecules were tested on Rattus norvegicus (assay: Anti-cold allodynia effect in Sprague-Dawley rat SNL model assessed as duration of paw withdrawal 100 mg/kg, ip after 1.5 hrs). Settings: route intraperitoneal.
Format: functional
Method in brief: (§3)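 Left L5 spinal nerve ligation under pentobarbital (65 mg/kg i.p.). Allodynic rats dosed i.p. 100 mg/kg, vehicle 30% v/v PEG 400 in water. Acetone (100-200 µL) misted onto midplantar affected paw after 10 min acclimatization; paw withdrawal duration, mean of three samples at least 3 min apart; n = 4 rats.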

Row | Compound | Activity [s]
7 | O=C(O)CCCNC(=O)N/N=C1\C(=O)Nc2ccccc21 | 22.6

What follows are molecules tested on Rattus norvegicus (assay: Anti-cold allodynia effect in Sprague-Dawley rat SNL model assessed as duration of paw withdrawal 100 mg/kg, ip after 2 hrs). Settings: route intraperitoneal.
Format: functional
Method in brief: as §3

Row | Compound | Activity [s]
8 | O=C(O)CCCNC(=O)N/N=C1\C(=O)Nc2ccccc21 | 17.1

These molecules were tested on Rattus norvegicus (assay: Effect on spontaneous pain in Sprague-Dawley rat CCI model assessed as duration of paw withdrawal at 100 mg/kg, ip after 2.5 hrs). Settings: route intraperitoneal.
Format: functional
Method in brief: as §2

Row | Compound | Activity [s]
9 | O=C(O)CCCNC(=O)N/N=C1\C(=O)Nc2ccccc21 | 20.2

Each molecule was assayed on Rattus norvegicus (assay: Antihyperalgesic effects in Sprague-Dawley rat CCI model assessed as duration of paw withdrawal at 100 mg/kg, ip after 0.5 hr). Settings: route intraperitoneal.
Format: functional

Row | Compound | Activity [s]
10 | O=C(O)CCCNC(=O)N/N=C1\C(=O)Nc2ccccc21 | 10.8

The molecules below were run on Rattus norvegicus (assay: Antihyperalgesic effects in Sprague-Dawley rat CCI model assessed as duration of paw withdrawal at 100 mg/kg, ip after 1 hr). Settings: route intraperitoneal.
Format: functional

Row | Compound | Activity [s]
11 | O=C(O)CCCNC(=O)N/N=C1\C(=O)Nc2ccccc21 | 4.9

These molecules were tested on Rattus norvegicus (assay: Antihyperalgesic effects in Sprague-Dawley rat CCI model assessed as duration of paw withdrawal at 100 mg/kg, ip after 1.5 hrs). Settings: route intraperitoneal.
Format: functional

Row | Compound | Activity [s]
12 | O=C(O)CCCNC(=O)N/N=C1\C(=O)Nc2ccccc21 | 8.8

These molecules were tested on Rattus norvegicus (assay: Antihyperalgesic effects in Sprague-Dawley rat CCI model assessed as duration of paw withdrawal at 100 mg/kg, ip after 2 hrs). Settings: route intraperitoneal.
Format: functional

Row | Compound | Activity [s]
13 | O=C(O)CCCNC(=O)N/N=C1\C(=O)Nc2ccccc21 | 5

These molecules were tested on Rattus norvegicus (assay: Antihyperalgesic effects in Sprague-Dawley rat CCI model assessed as duration of paw withdrawal at 100 mg/kg, ip after 2.5 hrs). Settings: route intraperitoneal.
Format: functional

Row | Compound | Activity [s]
14 | O=C(O)CCCNC(=O)N/N=C1\C(=O)Nc2ccccc21 | 27.8

These molecules were tested on Rattus norvegicus (assay: Antihyperalgesic effects in Sprague-Dawley rat SNL model assessed as duration of paw withdrawal at 100 mg/kg, ip after 0.5 hr, ip). Settings: route intraperitoneal.
Format: functional
Method in brief: (§4)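 L5 SNL rats (n = 4), dosed 100 mg/kg i.p. (vehicle 30% v/v PEG 400 in water). Pin-prick to midplantar ipsilateral left hindpaw; withdrawal duration, mean of three responses; ≥2 s defined abnormal. Mean ± SEM; one-way ANOVA with Bonferroni versus predrug.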

Row | Compound | Activity [s]
15 | O=C(O)CCCNC(=O)N/N=C1\C(=O)Nc2ccccc21 | 4.7

The molecules below were run on Rattus norvegicus (assay: Antihyperalgesic effects in Sprague-Dawley rat SNL model assessed as duration of paw withdrawal at 100 mg/kg, ip after 1 hr, ip). Settings: route intraperitoneal.
Format: functional
Method in brief: as §4

Row | Compound | Activity [s]
16 | O=C(O)CCCNC(=O)N/N=C1\C(=O)Nc2ccccc21 | 9.6

What follows are molecules tested on Rattus norvegicus (assay: Antihyperalgesic effects in Sprague-Dawley rat SNL model assessed as duration of paw withdrawal at 100 mg/kg, ip after 1.5 hrs, ip). Settings: route intraperitoneal.
Format: functional
Method in brief: as §4

Row | Compound | Activity [s]
17 | O=C(O)CCCNC(=O)N/N=C1\C(=O)Nc2ccccc21 | 45.7

These molecules were tested on Rattus norvegicus (assay: Antihyperalgesic effects in Sprague-Dawley rat SNL model assessed as duration of paw withdrawal at 100 mg/kg, ip after 2.5 hrs, ip). Settings: route intraperitoneal.
Format: functional
Method in brief: as §4

Row | Compound | Activity [s]
18 | O=C(O)CCCNC(=O)N/N=C1\C(=O)Nc2ccccc21 | 18.7

Organism: Rattus norvegicus
Experiment: Anti-dynamic allodynic effect in Sprague-Dawley rat CCI model assessed as latency to paw withdrawal after 0.5 hr
Format: functional
Settings: not given
Method in brief: (§5)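 Rats with sciatic nerve chronic constriction injury (pentobarbital 65 mg/kg i.p. anaesthesia), baseline and day 9 testing, then drug per randomization table. After 10 min acclimatization, affected plantar surface stroked mildly with a cotton-bud; paw lift recorded. n = 4; retested 0.5-2.5 h post-dose.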

Row | Compound | Activity [s]
19 | O=C(O)CCCNC(=O)N/N=C1\C(=O)Nc2ccccc21 | 14.5

Organism: Rattus norvegicus
Experiment: Anti-dynamic allodynic effect in Sprague-Dawley rat CCI model assessed as latency to paw withdrawal after 1 hr
Format: functional
Settings: not given
Method in brief: as §5

Row | Compound | Activity [s]
20 | O=C(O)CCCNC(=O)N/N=C1\C(=O)Nc2ccccc21 | 12.4

Organism: Rattus norvegicus
Experiment: Anti-dynamic allodynic effect in Sprague-Dawley rat CCI model assessed as latency to paw withdrawal after 1.5 hr
Format: functional
Settings: not given
Method in brief: as §5

Row | Compound | Activity [s]
21 | O=C(O)CCCNC(=O)N/N=C1\C(=O)Nc2ccccc21 | 15.5

Organism: Rattus norvegicus
Experiment: Anti-dynamic allodynic effect in Sprague-Dawley rat CCI model assessed as latency to paw withdrawal after 2 hr
Format: functional
Settings: not given
Method in brief: as §5

Row | Compound | Activity [s]
22 | O=C(O)CCCNC(=O)N/N=C1\C(=O)Nc2ccccc21 | 8.4

Organism: Rattus norvegicus
Experiment: Anti-dynamic allodynic effect in Sprague-Dawley rat CCI model assessed as latency to paw withdrawal after 2.5 hr
Format: functional
Settings: not given
Method in brief: as §5

Row | Compound | Activity [s]
23 | O=C(O)CCCNC(=O)N/N=C1\C(=O)Nc2ccccc21 | 0.8
